Measurements taken from article PMC9588736 (Cell chemical biology, 2022).
Where two headings read alike, the source gives them in different places.

What was measured:
[1] = target: BRD4 (Homo sapiens, UniProt O60885); assay: Immunoblot of BRD4 degradation in MM.1S cells; format: cell-based; details: for cellular degradation of BRD4, linker library: 16 h
In short: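 MM.1S cells were treated with test compound for 16 h (24 h in the initial screen). For rescue, cells were pretreated 2 h with 10 μM KEAP1 inhibitor, 10 μM JQ1 or 1 μM MLN4924. Lysates in RIPA were BCA-normalised, run on 4–12% gels and blotted to PVDF with IRDye secondaries. BRD4 bands were quantified relative to β-actin. Two independent experiments.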

[2] = target: KEAP1-BRD4BD2 (Homo sapiens, UniProt O60885+Q14145); assay: KEAP1-BRD4BD2 dimerization TR-FRET assay; format: biochemical
KEAP1-BRD4BD2, sequence (Q14145 321-609 limits assumed, other chains not shown): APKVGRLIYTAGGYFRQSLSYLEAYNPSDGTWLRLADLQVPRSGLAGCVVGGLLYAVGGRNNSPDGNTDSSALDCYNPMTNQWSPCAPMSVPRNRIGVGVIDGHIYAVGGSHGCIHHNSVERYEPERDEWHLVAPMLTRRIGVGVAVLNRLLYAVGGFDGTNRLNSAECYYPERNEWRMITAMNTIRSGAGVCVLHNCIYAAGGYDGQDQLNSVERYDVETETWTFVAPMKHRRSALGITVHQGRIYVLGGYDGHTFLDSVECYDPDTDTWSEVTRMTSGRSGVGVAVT
In short: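 TR-FRET mix: 200 nM biotinylated human BRD4BD2, 200 nM Alexa Fluor 647-labelled human KEAP1 (residues 321–609, insect-cell expressed, SpyCatcher-labelled) and 2 nM Eu-streptavidin. Buffer was 50 mM Tris pH 8.0, 200 mM NaCl, 0.1% Pluronic F-68, 0.5% BSA and 1 mM TCEP; compound was titrated. After 15 min at room temperature, excitation was 337 nm and the 665/620 nm ratio was read over thirty 200-s cycles. Mean ± SD of ≥3 technical replicates; two independent experiments.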

[3] = target: T1, KEAP1 (Homo sapiens, UniProt Q14145); assay: KEAP1-NRF2 displacement TR-FRET assay; format: binding
Target sequence in this assay (Q14145 321-609): as the sequence (Q14145 321-609 limits assumed, other chains not shown) above

[4] = tested on: OVCAR8 cells; assay: Proteomics profiling of KEAP1-CRBN PROTACs; format: cell-based, human; details: legend: MM.1S cells, 5 h, 5 μM
[5] = target: CRBN (Homo sapiens, UniProt Q96SW2); assay: Immunoblot of CRBN in MM.1S cells; format: cell-based
CRBN, sequence (Q96SW2 whole entry): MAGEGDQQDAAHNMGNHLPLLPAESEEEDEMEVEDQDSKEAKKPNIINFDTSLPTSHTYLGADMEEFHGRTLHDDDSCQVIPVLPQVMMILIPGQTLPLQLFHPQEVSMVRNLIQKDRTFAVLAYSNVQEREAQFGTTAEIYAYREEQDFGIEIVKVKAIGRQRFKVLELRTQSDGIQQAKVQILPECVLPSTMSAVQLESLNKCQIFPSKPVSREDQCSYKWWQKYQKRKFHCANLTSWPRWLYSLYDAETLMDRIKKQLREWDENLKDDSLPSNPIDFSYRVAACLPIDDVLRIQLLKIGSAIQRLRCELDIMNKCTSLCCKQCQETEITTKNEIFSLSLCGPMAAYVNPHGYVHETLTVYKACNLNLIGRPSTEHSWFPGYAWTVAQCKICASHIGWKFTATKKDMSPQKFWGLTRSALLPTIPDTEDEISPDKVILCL

[6] = target: T1, KEAP1; assay: Immunoblot of KEAP1 degradation in WT and CRBN−/− MM.1S cells; format: cell-based; details: for KEAP1 degradation in CRBN knockout cells: CRBN−/− MM.1S cells; for KEAP1 degradation in CRBN knockout cells / KEAP1 degradation in wildtype cells: 5 μM, 2-hour treatment; for KEAP1 degradation: MM.1S cells; for KEAP1 degradation in wildtype cells: wildtype MM.1S cells
Target sequence in this assay (Q14145 whole entry): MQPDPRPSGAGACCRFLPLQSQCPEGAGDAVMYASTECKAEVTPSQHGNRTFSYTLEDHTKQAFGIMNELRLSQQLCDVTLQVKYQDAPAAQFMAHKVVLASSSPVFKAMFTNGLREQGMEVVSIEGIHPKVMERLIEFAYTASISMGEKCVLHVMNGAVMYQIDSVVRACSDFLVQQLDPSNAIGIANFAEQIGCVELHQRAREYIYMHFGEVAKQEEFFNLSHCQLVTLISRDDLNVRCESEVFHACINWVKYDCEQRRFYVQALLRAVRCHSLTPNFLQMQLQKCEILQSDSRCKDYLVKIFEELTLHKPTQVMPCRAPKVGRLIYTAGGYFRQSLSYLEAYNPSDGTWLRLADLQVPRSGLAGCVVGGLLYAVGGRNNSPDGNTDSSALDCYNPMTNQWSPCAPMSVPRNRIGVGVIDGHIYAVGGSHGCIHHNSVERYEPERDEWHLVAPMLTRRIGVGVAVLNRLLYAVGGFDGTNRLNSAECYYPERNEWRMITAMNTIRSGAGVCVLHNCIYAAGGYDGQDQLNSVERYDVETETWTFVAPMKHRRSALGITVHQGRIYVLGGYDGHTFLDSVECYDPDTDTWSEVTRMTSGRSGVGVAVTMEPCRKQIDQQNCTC

[7] = tested on: MM.1S cells; assay: Antiproliferation assay; format: cell-based; details: Homo sapiens, MM1.S, 72 h, read-out: anti-proliferative effect
In short: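 MM.1S cells (RPMI, 10% FBS, 1% Pen/Strep, 37°C, 5% CO2) seeded at 10000 cells/well and grown 12 h, then exposed to test compound for 72 h. Viability read by CellTiter-Glo luminescence. Dose-response curves fitted by non-linear regression. Mean ± SEM of three technical replicates; representative of two independent experiments.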

Q: Which “concentration at which hook effect is exhibited” value ([1]; MM.1S cells, 24 h) does the source give for `COc1cc(C(CC(=O)O)c2ccc(C)c(CN3C[C@@H](C)Oc4cc(CCCCCCNC(=O)C[C@@H]5N=C(c6ccc(Cl)cc6)c6c(sc(C)c6C)-n6c(C)nnc65)ccc4S3(=O)=O)c2)cc2nnn(C)c12` (mixture of isomers) [DGY-06–177, 3-(3-(((R)-7-(6-(2-((S)-4-(4-chlorophenyl)-2,3,9-trimethyl-6H-thieno[3,2-f][1,2,4]triazolo[4,3-a][1,4]diazepin-6-yl)acetamido)hexyl)-4-methyl-1,1-dioxido-3,4-dihydro-2H-benzo[b][1,4,5]oxathiazepin-2-yl)methyl)-4-methylphenyl)-3-(7-methoxy-1-methyl-1H-benzo[d][1,2,3]triazol-5-yl)propanoic acid] here?
A: Its value is 5 µM.

Q: What about the “concentration of maximal BRD4 degradation” value ([1]; MM.1S cells, 24 h) of the same molecule?
A: Its value is 1 µM.

Q: What about the “concentration at which KEAP1-BRD4BD2 dimerization is promoted” value [2] of the same molecule?
A: Its value is “approximately 100 nM”.

Q: And the IC50 [3]?
A: Its IC50 is 145 nM.

Q: Which results are given for `COc1cc(C(CC(=O)O)c2ccc(C)c(CN(C)S(=O)(=O)c3ccc(OCCCCCCNC(=O)C[C@@H]4N=C(c5ccc(Cl)cc5)c5c(sc(C)c5C)-n5c(C)nnc54)cc3)c2)cc2nnn(C)c12` (stereo partly drawn) [DGY-05–089, 3-(3-(((4-((6-(2-((S)-4-(4-chlorophenyl)-2,3,9-trimethyl-6H-thieno[3,2-f][1,2,4]triazolo[4,3-a][1,4]diazepin-6-yl)acetamido)hexyl)oxy)-N-methylphenyl)sulfonamido)methyl)-4-methylphenyl)-3-(7-methoxy-1-methyl-1H-benzo[d][1,2,3]triazol-5-yl)propanoic acid]?
A: BRD4 degradation ([1]; MM.1S cells, 24 h): failed to degrade BRD4; KEAP1-BRD4BD2 ternary complex formation / dimerization [2]: did not induce ternary complex formation; IC50 ([3]; read-out: IC50, KEAP1-NRF2 TR-FRET displacement): 147 nM

Q: How did the “concentration at which KEAP1-BRD4BD2 dimerization is induced” value [2] turn out when `COc1cc([C@H](CC(=O)O)c2ccc(C)c(CN3C[C@@H](C)Oc4cc(CCCCCCNC(=O)C[C@@H]5N=C(c6ccc(Cl)cc6)c6c(sc(C)c6C)-n6c(C)nnc65)ccc4S3(=O)=O)c2)cc2nnn(C)c12` [DGY-06–177-pk1, (R)-3-(3-(((R)-7-(6-(2-((S)-4-(4-chlorophenyl)-2,3,9-trimethyl-6H-thieno[3,2-f][1,2,4]triazolo[4,3-a][1,4]diazepin-6-yl)acetamido)hexyl)-4-methyl-1,1-dioxido-3,4-dihydro-2H-benzo[b][1,4,5]oxathiazepin-2-yl)methyl)-4-methylphenyl)-3-(7-methoxy-1-methyl-1H-benzo[d][1,2,3]triazol-5-yl)propanoic acid] was run?
A: The value was ~ 10 μM.

Q: Which results are given for `COc1cc([C@@H](CC(=O)O)c2ccc(C)c(CN3C[C@@H](C)Oc4cc(CCCCCCNC(=O)COc5cccc6c5C(=O)N(C5CCC(=O)NC5=O)C6=O)ccc4S3(=O)=O)c2)cc2nnn(C)c12` (stereo partly drawn) [NJH-04–086, (3S)-3-(3-(((4R)-7-(6-(2-((2-(2,6-dioxopiperidin-3-yl)-1,3-dioxoisoindolin-4-yl)oxy)acetamido)hexyl)-4-methyl-1,1-dioxido-3,4-dihydro-2H-benzo[b][1,4,5]oxathiazepin-2-yl)methyl)-4-methylphenyl)-3-(7-methoxy-1-methyl-1H-benzo[d][1,2,3]triazol-5-yl)propanoic acid]?
A: selectivity of degradation across the proteome [4]: clear degradation of KEAP1 and a few zinc finger proteins; effect on CRBN [5]: spared CRBN; KEAP1 degradation in CRBN knockout cells [6]: not CRBN^−/− MM.1S cells; KEAP1 degradation [6]: rapid degradation of KEAP1; KEAP1 degradation in wildtype cells [6]: observed KEAP1 degradation

Q: With `COc1cc([C@@H](CC(=O)O)c2ccc(C)c(CN3C[C@@H](C)Oc4cc(CCCCCCNC(=O)COc5cc6c7c(cccc7c5)C(=O)N(C5CCC(=O)NC5=O)C6=O)ccc4S3(=O)=O)c2)cc2nnn(C)c12` (stereo partly drawn) [NJH-04–087, (3S)-3-(3-(((4R)-7-(6-(2-((2-(2,6-dioxopiperidin-3-yl)-1,3-dioxo-2,3-dihydro-1H-benzo[de]isoquinolin-5-yl)oxy)acetamido)hexyl)-4-methyl-1,1-dioxido-3,4-dihydro-2H-benzo[b][1,4,5]oxathiazepin-2-yl)methyl)-4-methylphenyl)-3-(7-methoxy-1-methyl-1H-benzo[d][1,2,3]triazol-5-yl)propanoic acid] as the molecule, how does the “selectivity of degradation across the proteome” value [4] read?
A: Its value is “selective for inducing degradation of KEAP1 across the proteome and does not degrade any zinc finger proteins”.

Q: What about the “effect on CRBN” value [5] of the same molecule?
A: The value was “spared CRBN”.

Q: What about the “KEAP1 degradation in CRBN knockout cells” value [6] of the same molecule?
A: Its value is “not CRBN^−/− MM.1S cells”.

Q: What about the KEAP1 degradation [6] of the same molecule?
A: The KEAP1 degradation was “rapid degradation of KEAP1”.

Q: What about the “KEAP1 degradation in wildtype cells” value [6] of the same molecule?
A: Its value is “observed KEAP1 degradation”.

Q: For `COc1cc([C@@H](CC(=O)O)c2ccc(C)c(CN3C[C@@H](C)Oc4cc(CCCCCCNC(=O)COc5cc6c7c(cccc7c5)C(=O)N(C5CCC(=O)N(C)C5=O)C6=O)ccc4S3(=O)=O)c2)cc2nnn(C)c12` (stereo partly drawn) [NJH-04–202, (3S)-3-(7-methoxy-1-methyl-1H-benzo[d][1,2,3]triazol-5-yl)-3-(4-methyl-3-(((4R)-4-methyl-7-(6-(2-((2-(1-methyl-2,6-dioxopiperidin-3-yl)-1,3-dioxo-2,3-dihydro-1H-benzo[de]isoquinolin-5-yl)oxy)acetamido)hexyl)-1,1-dioxido-3,4-dihydro-2H-benzo[b][1,4,5]oxathiazepin-2-yl)methyl)phenyl)propanoic acid], which “KEAP1 degradation, negative control” value ([6]; WT MM.1S cells, 4 h) is on record?
A: The value was “did not induce KEAP1 degradation”.

Q: Which “cellular degradation of BRD4, linker library” value ([1]; MM.1S cells) does the source give for `COc1cc([C@@H](CC(=O)O)c2ccc(C)c(CN3C[C@@H](C)Oc4cc(CCCCNC(=O)C[C@@H]5N=C(c6ccc(Cl)cc6)c6c(sc(C)c6C)-n6c(C)nnc65)ccc4S3(=O)=O)c2)cc2nnn(C)c12` [NJH-05–138, (S)-3-(3-(((R)-7-(4-(2-((S)-4-(4-chlorophenyl)-2,3,9-trimethyl-6H-thieno[3,2-f][1,2,4]triazolo[4,3-a][1,4]diazepin-6-yl)acetamido)butyl)-4-methyl-1,1-dioxido-3,4-dihydro-2H-benzo[b][1,4,5]oxathiazepin-2-yl)methyl)-4-methylphenyl)-3-(7-methoxy-1-methyl-1H-benzo[d][1,2,3]triazol-5-yl)propanoic acid] here?
A: Its value is “showed cellular degradation of BRD4 to a similar level to DGY-06–177-pk2”.

Q: For `COc1cc([C@@H](CC(=O)O)c2ccc(C)c(CN3C[C@@H](C)Oc4cc(CCCOCCNC(=O)C[C@@H]5N=C(c6ccc(Cl)cc6)c6c(sc(C)c6C)-n6c(C)nnc65)ccc4S3(=O)=O)c2)cc2nnn(C)c12` [NJH-05–141, (S)-3-(3-(((R)-7-(3-(2-(2-((S)-4-(4-chlorophenyl)-2,3,9-trimethyl-6H-thieno[3,2-f][1,2,4]triazolo[4,3-a][1,4]diazepin-6-yl)acetamido)ethoxy)propyl)-4-methyl-1,1-dioxido-3,4-dihydro-2H-benzo[b][1,4,5]oxathiazepin-2-yl)methyl)-4-methylphenyl)-3-(7-methoxy-1-methyl-1H-benzo[d][1,2,3]triazol-5-yl)propanoic acid], which “cellular degradation of BRD4, linker library” value ([1]; MM.1S cells) is on record?
A: Its value is “showed cellular degradation of BRD4 to a similar level to DGY-06–177-pk2”.

Q: How did the “activity at prolonged timepoints” value [1] turn out when `CCOC(=O)C[C@@H](c1ccc(C)c(CN2C[C@@H](C)Oc3cc(CCCCCCNC(=O)C[C@@H]4N=C(c5ccc(Cl)cc5)c5c(sc(C)c5C)-n5c(C)nnc54)ccc3S2(=O)=O)c1)c1cc(OC)c2c(c1)nnn2C` [NJH-05–146, Ethyl (S)-3-(3-(((R)-7-(6-(2-((S)-4-(4-chlorophenyl)-2,3,9-trimethyl-6H-thieno[3,2-f][1,2,4]triazolo[4,3-a][1,4]diazepin-6-yl)acetamido)hexyl)-4-methyl-1,1-dioxido-3,4-dihydro-2H-benzo[b][1,4,5]oxathiazepin-2-yl)methyl)-4-methylphenyl)-3-(7-methoxy-1-methyl-1H-benzo[d][1,2,3]triazol-5-yl)propanoate] was run?
A: The value was “inactive even at prolonged timepoints”.

Q: And the “BRD4 degradation, negative control” value ([1]; MM.1S cells, 16-hour treatment at 0.1, 1, and 10 μM)?
A: Its value is “did not result in degradation of BRD4”.

Q: And the IC50 [7]?
A: Its IC50 is over 10 µM.

Q: And the “KEAP1 binding / engagement in TR-FRET Nrf2 peptide displacement assay” value [3]?
A: Its value is “did not bind KEAP1”.
